# Measurements as given in ChEMBL document CHEMBL1240455, “Synthesis of 5-[alkoxy-(4-nitro-phenyl)-methyl]-uridines and study of their cytotoxic activity” (Eur J Med Chem, 2010).
# Assays:
# Staphylococcus aureus [1] = assay: Antimicrobial activity against Staphylococcus aureus CCM 3953 after 24 hrs; format: functional; settings: CCM 3953, 24 h
# CCRF-CEM [2] = assay: Induction of mitotic arrest in human CEM cells assessed as pH3Ser10 positive cells at 5 times IC50 concentration after 24 hrs by flow cytometry; format: functional
# CCRF-CEM [3] = assay: Cytotoxicity against human CEM cells after 72 hrs by MTT assay; format: functional, cell-based
# Outline: (§1)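 Cells seeded at 2500–30,000 per well by cell type and pre-incubated 24 h at 37 °C, 5% CO2. Compounds dissolved in 10% DMSO, added as four-fold dilutions at time zero, tested in quadruplicate. Exposure 72 h at 37 °C, 5% CO2, 100% humidity. MTT then added for 1–4 h, formazan dissolved overnight at 37 °C, OD read at 540 nm. IC50 taken from dose-response curves relative to control wells.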
# CCRF-CEM [4] = assay: Inhibition of DNA synthesis in human CEM cells assessed as BrDU incorporation using propidium iodide staining at 5 times IC50 concentration after 24 hrs by flow cytometry; format: functional; design: scale not given: the % may be the effect or the level left
# Outline: (§2)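 CEM cells exposed at 1× and 5× IC50 for 3, 6, 9 and 24 h, then pulsed with BrdU for 30 min at 37 °C. Cells fixed overnight in ice-cold 70% ethanol and DNA denatured in 2 M HCl for 30 min. Neutralised with 0.1 M sodium borate, then stained with anti-BrdU antibody, FITC secondary, and propidium iodide/RNase. Read by flow cytometry at 488 nm.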
# CCRF-CEM [5] = assay: Cell cycle arrest in human CEM cells assessed as accumulation at G0/G1 phase using propidium iodide staining at IC50 concentration after 24 hrs by flow cytometry; format: functional
# A549 = assay: Cytotoxicity against human A549 cells after 72 hrs by MTT assay; format: functional, cell-based; outline: as §1
# CCRF-CEM [6] = assay: Induction of apoptosis in human CEM cells using propidium iodide staining at IC50 concentration after 24 hrs by flow cytometry; format: functional
# CCRF-CEM [7] = assay: Cell cycle arrest in human CEM cells assessed as accumulation at S phase using propidium iodide staining at IC50 concentration after 24 hrs by flow cytometry; format: functional
# CCRF-CEM [8] = assay: Induction of apoptosis in human CEM cells using propidium iodide staining at 5 times IC50 concentration after 24 hrs by flow cytometry; format: functional
# [9] = Cytotoxicity against human CEM-DNR-B cells after 72 hrs by MTT assay; format: functional, cell-based; outline: as §1
# K562 [10] = assay: Cytotoxicity against human K562 cells after 72 hrs by MTT assay; format: functional, cell-based; outline: as §1
# [11] = tested on: Staphylococcus haemolyticus; assay: Antimicrobial activity against Staphylococcus haemolyticus after 24 hrs; format: functional
# Outline: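 MIC taken as the lowest concentration preventing bacterial growth after 24 h incubation at 37 °C. Strains came from the Czech Collection of Microorganisms or from clinical isolates of hospital patients.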
# CCRF-CEM [12] = assay: Inhibition of RNA synthesis in human CEM cells assessed as BrU incorporation using propidium iodide staining at IC50 concentration after 24 hrs by flow cytometry; format: functional; design: scale not given: the % may be the effect or the level left
# Outline: (§3)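 RNA synthesis measured by flow cytometry of incorporated 5-bromouridine, detected with a cross-reacting anti-BrdU antibody. CEM cells exposed at 1× and 5× IC50 for 3, 6, 9 and 24 h and pulsed for 30 min at 37 °C before harvest. Fixed 15 min in 1% paraformaldehyde/0.05% NP-40 in PBS and stored at 4 °C at least overnight. Stained with primary and FITC secondary antibodies, 30 min each at room temperature.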
# CCRF-CEM [13] = assay: Inhibition of DNA synthesis in human CEM cells assessed as BrDU incorporation using propidium iodide staining at IC50 concentration after 24 hrs by flow cytometry; format: functional; design: scale not given: the % may be the effect or the level left; outline: as §2
# CCRF-CEM [14] = assay: Inhibition of RNA synthesis in human CEM cells assessed as BrU incorporation using propidium iodide staining at 5 times IC50 concentration after 24 hrs by flow cytometry; format: functional; design: scale not given: the % may be the effect or the level left; outline: as §3
# CCRF-CEM [15] = assay: Induction of mitotic arrest in human CEM cells assessed as pH3Ser10 positive cells at IC50 concentration after 24 hrs by flow cytometry; format: functional
# K562 [16] = assay: Cytotoxicity against human paclitaxel-resistant K562 cells after 72 hrs by MTT assay; format: functional, cell-based; outline: as §1
# Enterococcus faecalis = assay: Antimicrobial activity against Enterococcus faecalis CCM 4224 after 24 hrs; format: functional; settings: CCM 4224, 24 h
# Staphylococcus aureus [17] = assay: Antimicrobial activity against methicillin-resistant Staphylococcus aureus after 24 hrs; format: functional
# CCRF-CEM [18] = assay: Cell cycle arrest in human CEM cells assessed as accumulation at G2/M phase using propidium iodide staining at IC50 concentration after 24 hrs by flow cytometry; format: functional
# CCRF-CEM [19] = assay: Cell cycle arrest in human CEM cells assessed as accumulation at S phase using propidium iodide staining at 5 times IC50 concentration after 24 hrs by flow cytometry; format: functional
# Outline: (§4)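 CEM T-lymphoblastic leukemia cells were exposed to compound at 1× and 5× IC50 over a 24 h interval. DNA content was measured by flow cytometry with a 488 nm laser.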
# CCRF-CEM [20] = assay: Cell cycle arrest in human CEM cells assessed as accumulation at G2/M phase using propidium iodide staining at 5 times IC50 concentration after 24 hrs by flow cytometry; format: functional; outline: as §4
# CCRF-CEM [21] = assay: Cell cycle arrest in human CEM cells assessed as accumulation at G0/G1 phase using propidium iodide staining at 5 times IC50 concentration after 24 hrs by flow cytometry; format: functional; outline: as §4
Structure (SMILES),Activity (CCRF-CEM [2]) [%],"IC50 (CCRF-CEM [3]; Homo sapiens, CCRF-CEM, 72 h) [µM]",Activity (CCRF-CEM [4]) [%],Activity (CCRF-CEM [5]) [%],"IC50 (A549; Homo sapiens, A549, 72 h) [µM]",Activity (CCRF-CEM [6]) [%],Activity (CCRF-CEM [7]) [%],Activity (CCRF-CEM [8]) [%],"IC50 ([9]; Homo sapiens, 72 h) [µM]","IC50 (K562 [10]; Homo sapiens, K562, 72 h) [µM]",Activity (CCRF-CEM [12]) [%],Activity (CCRF-CEM [13]) [%],Activity (CCRF-CEM [14]) [%],Activity (CCRF-CEM [15]) [%],"IC50 (K562 [16]; Homo sapiens, K562, 72 h) [µM]",Activity (CCRF-CEM [18]) [%],IC50 (CCRF-CEM [3]; ccrf-cem) [µM],IC50 (A549; a549) [µM],IC50 [9] [µM],IC50 (K562 [10]; k562) [µM],other results
CCCCCCCCCOC(c1ccc([N+](=O)[O-])cc1)c1cn([C@@H]2O[C@H](CO)[C@@H](O)[C@H]2O)c(=O)[nH]c1=O (stereo in doubt; (+)-7i),0.25,7.9,2.95,40.95,23.1,4,47.81,83,32.3,10.9,60.22,52.17,0.8,1.66,14.6,11.25,–,–,–,–,MIC (Staphylococcus aureus [1]): 50 µM; MIC [11]: 100 µM; MIC (Enterococcus faecalis): 50 µM; MIC (Staphylococcus aureus [17]): 50 µM
CCCCCCCOC(c1ccc([N+](=O)[O-])cc1)c1cn([C@@H]2O[C@H](CO)[C@@H](O)[C@H]2O)c(=O)[nH]c1=O (stereo in doubt; (-)-8g),–,–,–,–,–,–,–,–,–,–,–,–,–,–,–,–,29,69.9,95.6,36.7,IC50 (K562 [16]; k562): 52.3 µM
CCCCCCCCOC(c1ccc([N+](=O)[O-])cc1)c1cn([C@@H]2O[C@H](CO)[C@@H](O)[C@H]2O)c(=O)[nH]c1=O (stereo in doubt; (-)-8h),0.01,–,6.67,40.02,–,5,48.56,71,–,–,56.18,48.73,1.61,1.68,–,11.33,16.9,39.7,36.6,24.7,IC50 (K562 [16]; k562): 34.4 µM
Nc1nc(F)nc2c1ncn2[C@@H]1O[C@H](CO)[C@@H](O)[C@@H]1O [FLUDARABINE],0.01,19.5,10.37,39.66,47.4,62.1,40.84,74.84,1.01,267,7.62,14.12,8.92,0.28,0.26,19.5,–,–,–,–,Activity (CCRF-CEM [19]): 52.94%; Activity (CCRF-CEM [20]): 4.95%; Activity (CCRF-CEM [21]): 42.11%
Nc1nc2[nH]cnc2c(=S)[nH]1 [THIOGUANINE],0.43,2.98,19.82,43.42,2.82,11.27,49.39,18.69,9.47,1.54,45.84,35.32,48.93,1.21,3.9,7.19,–,–,–,–,Activity (CCRF-CEM [19]): 46.47%; Activity (CCRF-CEM [20]): 9.95%; Activity (CCRF-CEM [21]): 43.58%
